Sampled rows, rich in hits. Any-hit rate of the full collection: about 3.7%.
KCNK9 block: human KCNK9 channel inhibition | Q9NPC2 | HEK293 KCNK9, FluxOR thallium flux fluorescence; hits give low values | B-score at 10 µM | actives 1.2% (n = 310,000) | AID 488922;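 active = ratio B-score over 3 SD below the library mean, with starting fluorescence within 5 SD of its mean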;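 also: negative B-score means less thallium flux so channel inhibition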
Target sequence (Q9NPC2 whole entry, looked up): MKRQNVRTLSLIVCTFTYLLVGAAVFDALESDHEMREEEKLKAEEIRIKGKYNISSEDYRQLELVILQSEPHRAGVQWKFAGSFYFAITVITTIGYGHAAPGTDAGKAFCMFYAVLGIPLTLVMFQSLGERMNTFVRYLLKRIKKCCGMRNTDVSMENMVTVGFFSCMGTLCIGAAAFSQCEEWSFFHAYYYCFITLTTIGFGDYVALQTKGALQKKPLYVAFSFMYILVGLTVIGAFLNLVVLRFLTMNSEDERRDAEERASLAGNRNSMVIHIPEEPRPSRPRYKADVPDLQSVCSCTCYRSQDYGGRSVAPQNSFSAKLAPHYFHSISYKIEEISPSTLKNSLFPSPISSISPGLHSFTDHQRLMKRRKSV
KCNQ1 pot: potentiates or activates the human KCNQ1 potassium channel; P51787; CHO-K1 KCNQ1, thallium flux FluxOR fluorescence; hits give high values; B-score at 10 µM; actives 0.35% (n = 310,000);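 active = fluorescence ratio B-score, a plate-corrected score, at least three library SD, with initial intensity B-score within 5 SD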
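Material: CHO-K1 cells stably expressing KCNQ1. Medium: assay buffer for compound exposure, DMSO matched across wells. Reagent: K+/Tl+ depolarizing stimulus. Compound dosing: single-concentration screen. Times: 37 °C overnight plating, 90-min dark dye load, 20-min compound pretreatment. Technique: FluxOR Tl+ flux fluorescence.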
hERG protect: compounds protecting human hERG from proarrhythmic drug block; CHO-hERG, FluxOR thallium flux, dofetilide IC70 present; Q12809; actives 0.51% (n = 310,000); activation (rescue from dofetilide block), less the hit threshold, % at 10 µM;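 active = activation above the mean of controls blocked by dofetilide plus 5 SD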;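 also: thallium influx through hERG after potassium depolarization seen as dye fluorescence rise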
KCNK3 inh: human KCNK3 channel inhibition, primary screen | O14649 | CHO-KCNK3 thallium flux, FluxOR fluorescence; hits give low values | B-score at 10 µM | actives 0.84% (n = 340,000);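 active = B-score under library mean minus 4 SD, starting fluorescence ratio at most library mean plus 5 SD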;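 also: more negative B-score means stronger inhibition of thallium flux through KCNK3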
Target sequence (O14649 whole entry, looked up): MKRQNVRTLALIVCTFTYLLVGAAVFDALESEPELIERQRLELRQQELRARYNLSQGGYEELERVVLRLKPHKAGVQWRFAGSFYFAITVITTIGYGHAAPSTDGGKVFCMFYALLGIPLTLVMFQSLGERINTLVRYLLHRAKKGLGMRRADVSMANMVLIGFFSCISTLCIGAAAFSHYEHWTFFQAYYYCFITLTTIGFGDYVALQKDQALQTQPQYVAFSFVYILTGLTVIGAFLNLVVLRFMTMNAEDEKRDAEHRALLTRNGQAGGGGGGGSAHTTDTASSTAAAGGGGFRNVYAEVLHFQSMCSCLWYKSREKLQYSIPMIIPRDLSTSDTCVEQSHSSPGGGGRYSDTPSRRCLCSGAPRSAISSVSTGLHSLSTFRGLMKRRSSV
KCNQ1 block: inhibitors of human KCNQ1 potassium channel. AID 2642. P51787. B-score at 10 µM. CHO-K1 KCNQ1, FluxOR thallium flux fluorescence; hits give high values. actives 1.3% (n = 310,000);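 active = compounds whose thallium flux B-score, printed positive for inhibition, exceeds three library SD while starting fluorescence stays within three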;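 also: channel opened by potassium depolarization with thallium stimulus after 20 min compound exposure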
Kir21 inh: blocks the mouse Kir2.1 inward-rectifier potassium channel. HEK293-Kir2.1, FluxOR thallium flux fluorescence; hits give low values. B-score at 10 µM. actives 0.85% (n = 310,000). AID 1672;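 active = fluorescence ratio B-score at or below minus 3 SD of library scores, with starting-brightness B-score within 2 SD, cut at about -4.2 in these data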;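 also: channel flux triggered by added potassium and thallium sulfate stimulus; B-score of peak minus minimum fluorescence over baseline after thallium stimulus; more negative B-score means stronger Kir2.1 block with less thallium influx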
KCNK9 inh conf: human KCNK9 inhibitor confirmation | shares compounds with KCNK9 block | HEK293 KCNK9 cells, FluxOR thallium flux fluorescence | inhibition, % at 10 µM | actives 43% (n = 4,900) | AID 492992;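 active = thallium signal inhibited by more than 5 SD of the compound-free buffer control wells, on both duplicate plates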
Kir21 sel: tests whether KCNK9 modulators also affect mouse Kir2.1. shares compounds with KCNK9 block. Kir2.1 cells, FluxOR thallium flux fluorescence. inhibition, % at 10 µM. actives 4% (n = 4,900);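 active = thallium signal drop more than 5 SD beyond the mean of the no-compound control wells, seen in both duplicate plates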;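 also: signal is fluorescence rise after thallium addition divided by baseline fluorescence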
HEK293 Tl ctr: second counter-screen for KCNK9 modulators: effect in non-induced cells. actives 40% (n = 4,900). shares compounds with KCNK9 block. AID 492997. inhibition, % at 10 µM. non-induced KCNK9-HEK293, FluxOR thallium flux;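 active = thallium signal drop beyond 5 SD of the untreated control mean, on both duplicate plates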
KCNK3 inh conf: confirmation of human KCNK3 two-pore domain potassium channel inhibitors | shares compounds with KCNK3 inh | CHO-KCNK3 thallium flux, FluxOR fluorescence; 0% buffer, 100% carvedilol maximal block | ratio percent of control, % at 10 µM | actives 99% (n = 2,400);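 active = ratio percent of control, averaged over triplicates, above buffer control mean plus 5 SD, cut at about 64% in these data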;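 also: ratio is the fluorescence rise from min to max over baseline after thallium stimulus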
KCNK3 uninduced: KCNK3 inhibitor counter-screen hit in non-induced cells | non-induced KCNK3 parental cells, FluxOR thallium flux; hits give low values | AID 651747 | thallium flux ratio (lower = more inhibition) at 10 µM | actives 40% (n = 2,400) | shares compounds with KCNK3 inh;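 active = thallium flux ratio, averaged over three wells, more than 5 SD below the buffer control mean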;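 also: host cells are CHO cells without KCNK3 induction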
Each line names hits and unclear results; the compound was inactive in the other large screens (follow-up assays come after a bar, where shown).

COc1ccccc1N(CC(=O)NCCSCc1cccc(C)c1)S(=O)(=O)c1ccccc1	KCNK9 block -16.3, KCNK3 inh -12.6, KCNQ1 block 9 | KCNK9 inh conf 48.0% | Kir21 sel inactive | HEK293 Tl ctr 28.0% | KCNK3 inh conf 104.7 | KCNK3 uninduced inactive
Cc1ccc(NC(=O)CN(Cc2ccco2)Cc2ccccc2O)cc1C	KCNK9 block -15.3, KCNK3 inh -11.9, KCNQ1 block 6 | KCNK9 inh conf 72.0% | Kir21 sel inactive | HEK293 Tl ctr 41.5% | KCNK3 inh conf 134.0 | KCNK3 uninduced 0.147
CCOC(=O)c1ccc(NC(=O)COc2ccc(S(=O)(=O)NC(C)(C)C)cc2)cc1	none
Cc1ccc(Cl)cc1NC(=S)N(Cc1ccco1)C(C)c1cccs1 (stereo not drawn)	KCNK9 block -9.64, KCNK3 inh -10.9 | KCNK9 inh conf 47.0% | Kir21 sel inactive | HEK293 Tl ctr 37.0% | KCNK3 inh conf 124.0 | KCNK3 uninduced 0.155
O=C(NN=C1CCCC1)c1[nH]c2ccc(Br)cc2c1-c1ccccc1	KCNK9 block -8.67, KCNQ1 block 7 | KCNK9 inh conf inactive | Kir21 sel inactive | HEK293 Tl ctr inactive | KCNK3 inh conf 90.7 | KCNK3 uninduced inactive
CC1(C)N=C(c2ccccc2)C(c2ccccc2)=N1	none (no result: KCNK9 block, KCNQ1 pot, hERG protect, KCNQ1 block, Kir21 inh)
O=C(NNC(=O)c1ccc(Cn2cccn2)o1)NC12CC3CC(CC(C3)C1)C2	none
CSc1nsc(SC)c1C(=O)Nc1ccc(C(C)(C)C)cc1	KCNK9 block -14, KCNK3 inh -12.8 | KCNK9 inh conf 53.0% | Kir21 sel inactive | HEK293 Tl ctr 28.5% | KCNK3 inh conf 111.7 | KCNK3 uninduced inactive
O=C(NCCCn1ccnc1)c1cc(S(=O)(=O)N2CCOCC2)c(Cl)cc1Cl	none
Cc1ccc(O)c(-c2cc(C(=O)NCc3ccncc3)[nH]n2)c1	KCNK9 block -11.2, KCNK3 inh -9.23 | KCNK9 inh conf 55.0% | Kir21 sel inactive | HEK293 Tl ctr 29.5% | KCNK3 inh conf 107.0 | KCNK3 uninduced inactive
COc1ccc(CCNC(=O)Cn2cccc2C(=O)c2ccccc2)cc1OC	none
O=C(CSCc1ccc([N+](=O)[O-])cc1)NC1CC1	none
COc1c(C)cc(C(=O)C2CCCN(C(=O)c3cccc(F)c3)C2)cc1C (stereo not drawn)	none | KCNK9 inh conf inactive | Kir21 sel inactive | HEK293 Tl ctr inactive
CCN(c1ccc(OC)cc1)S(=O)(=O)c1cc(-c2cc(C)no2)ccc1C(C)C	KCNK9 block -16.1, KCNK3 inh -9.23 | KCNK9 inh conf 59.5% | Kir21 sel inactive | HEK293 Tl ctr 38.5% | KCNK3 inh conf 121.0 | KCNK3 uninduced 0.136
CSc1cccc(NC(=O)C2CCN(C(=O)c3ccccc3C)CC2)c1	none | KCNK9 inh conf inactive | Kir21 sel inactive | HEK293 Tl ctr inactive
CC(=O)Nc1c(Cl)cc(Cl)c2c1Cc1cc(Cl)ccc1-2	none (no result: KCNK9 block, KCNQ1 pot, hERG protect, KCNQ1 block, Kir21 inh)
CCN(Cc1ccccc1)C(=O)c1ccc2c(=O)n3c(nc2c1)CCC3	none
CNC(=O)C(=O)NCCN1CCN(S(=O)(=O)c2ccc3ccccc3c2)CC1	none
O=C(N/N=C/c1ccccc1)c1sccc1OCc1ccc(F)cc1	KCNK9 block -15.2, KCNK3 inh -9.5 | KCNK9 inh conf 65.0% | Kir21 sel inactive | HEK293 Tl ctr 41.0% | KCNK3 inh conf 108.7 | KCNK3 uninduced inactive
CCOC(=O)C(C)Sc1nc2c(c(-c3cccs3)c1C#N)CCC2 (stereo not drawn)	none | KCNK9 inh conf inactive | Kir21 sel inactive | HEK293 Tl ctr inactive
O=C(Cc1cccs1)Nc1cccc(-c2nnc(-c3ccco3)o2)c1	KCNK9 block -9.32, KCNK3 inh -10.5 | KCNK9 inh conf inactive | Kir21 sel inactive | HEK293 Tl ctr 26.5% | KCNK3 inh conf 115.3 | KCNK3 uninduced inactive
CCc1c(C)nc2cc(-c3cc(OC)cc(OC)c3)nn2c1N1CCCC1	KCNK9 block -11.1, KCNK3 inh -9.81 | KCNK9 inh conf 57.5% | Kir21 sel inactive | HEK293 Tl ctr 26.5% | KCNK3 inh conf 100.0 | KCNK3 uninduced inactive
Cc1ccc(Cl)cc1NS(=O)(=O)Cc1ccccc1	none | KCNK9 inh conf inactive | Kir21 sel inactive | HEK293 Tl ctr inactive
Cc1cc(C)cc(OCC(=O)Nc2cccc(-c3nnc(-c4ccco4)o3)c2)c1	KCNK9 block -10.2, KCNK3 inh -12.2 | KCNK9 inh conf 44.0% | Kir21 sel inactive | HEK293 Tl ctr 60.5% | KCNK3 inh conf 114.7 | KCNK3 uninduced inactive
CNc1cc(CSC)nc(SCc2ccc(Cl)cc2Cl)n1	KCNK9 block -12.5, KCNK3 inh -9.23 | KCNK9 inh conf 55.5% | Kir21 sel inactive | HEK293 Tl ctr 50.5% | KCNK3 inh conf 141.7 | KCNK3 uninduced 0.149
O=C(COc1ccc(Cl)cc1Cl)OCC(=O)N1CCCc2ccccc21	none
NCCc1c(-c2ccccc2)n(-c2ccccc2)c2ccccc12	KCNK9 block -9.88, KCNQ1 block 13, Kir21 inh -15.1 | KCNK9 inh conf 54.5% | Kir21 sel 62.5% | HEK293 Tl ctr 36.5% | KCNK3 inh conf 135.7 | KCNK3 uninduced inactive
CC1CCCC(C)N1C(=O)COC(=O)c1n[nH]c(=O)c2ccccc12 (stereo not drawn)	none (no result: KCNK9 block, KCNQ1 pot, hERG protect, KCNQ1 block, Kir21 inh)
COc1cccc(COC(=O)C2CCN(S(=O)(=O)c3ccc(C)cc3C)CC2)c1OC	none | KCNK9 inh conf inactive | Kir21 sel inactive | HEK293 Tl ctr inactive
CC(CCc1ccco1)NC(=O)c1cc2c(-c3ccccc3F)nn(C)c2s1 (stereo not drawn)	KCNK9 block -8.41, KCNK3 inh -12.6 | KCNK9 inh conf 28.0% | Kir21 sel inactive | HEK293 Tl ctr inactive | KCNK3 inh conf 119.7 | KCNK3 uninduced 0.135
CCOC(=O)Cn1cnc2scc(-c3ccccc3)c2c1=O	none
Cc1ccc(C)c(-c2csc(N/N=C/c3ccco3)n2)c1	KCNK9 block -8.92, KCNK3 inh -11.3 | KCNK9 inh conf 38.5% | Kir21 sel inactive | HEK293 Tl ctr 27.0% | KCNK3 inh conf 114.7 | KCNK3 uninduced 0.157
Cc1nc(Nc2ccc(Cl)cc2Cl)sc1C(=O)Nc1ccccc1	none | KCNK9 inh conf inactive | Kir21 sel inactive | HEK293 Tl ctr inactive
